Laboratory results reported in ChEMBL document CHEMBL3124806, “Imidazopyridine-fused [1,3]-diazepinones: synthesis and antiproliferative activity” (Eur J Med Chem, 2014).

How the values were obtained:
Format in all cases: functional
SK-MEL-2 = assay: Cytotoxicity against human SK-MEL-2 cells assessed as cell growth at 10 uM after 48 hrs by SRB assay relative to untreated control; details: SK-MEL-2, 48 h, read-out: Activity
How it was run: (§1)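 NCI-60 one-dose screen: each agent added at 10 µM, cultures incubated 48 h. Endpoint by sulforhodamine B protein-binding dye read spectrophotometrically; growth expressed as percent of untreated control cells.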

TK-10 = assay: Cytotoxicity against human TK10 cells assessed as cell growth at 10 uM after 48 hrs by SRB assay relative to untreated control; details: TK-10, 48 h, read-out: Activity
How it was run: (§2)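 NCI-60 single-dose screen. Compounds were added to the cultures at 10 μM and incubated for 48 h. The end point was sulforhodamine B protein staining read spectrophotometrically. Growth is reported as percent of untreated control cells.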

K562 = assay: Cytotoxicity against human K562 cells assessed as cell growth at 10 uM after 48 hrs by SRB assay relative to untreated control; details: K562, 48 h, read-out: Activity
How it was run: (§3)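 NCI-60 panel screen at a single concentration of 10 μM with 48 h incubation. Cell density measured by sulforhodamine B protein-binding dye and read spectrophotometrically. Growth expressed as percent of untreated control cells.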

DU-145 = assay: Cytotoxicity against human DU145 cells assessed as cell growth at 10 uM after 48 hrs by SRB assay relative to untreated control; details: DU-145, 48 h, read-out: Activity; how it was run: as §3
KM12 = assay: Cytotoxicity against human KM12 cells assessed as cell growth at 10 uM after 48 hrs by SRB assay relative to untreated control; details: KM12, 48 h, read-out: Activity; how it was run: as §3
NCI-H460 = assay: Cytotoxicity against human NCI-H460 cells assessed as cell growth at 10 uM after 48 hrs by SRB assay relative to untreated control; details: NCI-H460, 48 h, read-out: Activity; how it was run: as §1
M14 = assay: Cytotoxicity against human M14 cells assessed as cell growth at 10 uM after 48 hrs by SRB assay relative to untreated control; details: M14, 48 h, read-out: Activity; how it was run: as §3
SR = assay: Cytotoxicity against human SR cells assessed as cell growth at 10 uM after 48 hrs by SRB assay relative to untreated control; details: read-out: Activity; how it was run: as §2
HCC 2998 = assay: Cytotoxicity against human HCC2998 cells assessed as cell growth at 10 uM after 48 hrs by SRB assay relative to untreated control; details: HCC 2998, 48 h, read-out: Activity; how it was run: as §3
ACHN = assay: Cytotoxicity against human ACHN cells assessed as cell growth at 10 uM after 48 hrs by SRB assay relative to untreated control; details: read-out: Activity; how it was run: as §3
HL-60(TB) = assay: Cytotoxicity against human HL-60(TB) cells assessed as cell growth at 10 uM after 48 hrs by SRB assay relative to untreated control; details: HL-60, 48 h, read-out: Activity
How it was run: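 NCI-60 human tumour cell line panel; a single 10 µM concentration was added to the cultures and incubated 48 h. Endpoint was sulforhodamine B protein-binding dye read spectrophotometrically, with growth reported as percent of untreated control cells.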

T47D = assay: Cytotoxicity against human T47D cells assessed as cell growth at 10 uM after 48 hrs by SRB assay relative to untreated control; details: read-out: Activity; how it was run: as §2
MCF7 = assay: Cytotoxicity against human MCF7 cells assessed as cell growth at 10 uM after 48 hrs by SRB assay relative to untreated control; details: MCF7, 48 h, read-out: Activity; how it was run: as §3
MOLT-4 = assay: Cytotoxicity against human MOLT4 cells assessed as cell growth at 10 uM after 48 hrs by SRB assay relative to untreated control; details: MOLT-4, 48 h, read-out: Activity; how it was run: as §1
HCT-116 = assay: Cytotoxicity against human HCT116 cells assessed as cell growth at 10 uM after 48 hrs by SRB assay relative to untreated control; details: HCT-116, 48 h, read-out: Activity; how it was run: as §3
SF-268 = assay: Cytotoxicity against human SF268 cells assessed as cell growth at 10 uM after 48 hrs by SRB assay relative to untreated control; details: SF-268, 48 h, read-out: Activity; how it was run: as §1
A549 = assay: Cytotoxicity against human A549 cells assessed as cell growth at 10 uM after 48 hrs by SRB assay relative to untreated control; details: A549, 48 h, read-out: Activity; how it was run: as §3
SK-MEL-28 = assay: Cytotoxicity against human SK-MEL-28 cells assessed as cell growth at 10 uM after 48 hrs by SRB assay relative to untreated control; details: SK-MEL-28, 48 h, read-out: Activity; how it was run: as §2
A498 = assay: Cytotoxicity against human A498 cells assessed as cell growth at 10 uM after 48 hrs by SRB assay relative to untreated control; details: A498, 48 h, read-out: Activity; how it was run: as §3
HCT-15 = assay: Cytotoxicity against human HCT15 cells assessed as cell growth at 10 uM after 48 hrs by SRB assay relative to untreated control; details: HCT-15, 48 h, read-out: Activity; how it was run: as §3
[1] = Cytotoxicity against human UO31 cells assessed as cell growth at 10 uM after 48 hrs by SRB assay relative to untreated control; details: UO-31, 48 h, read-out: Activity; how it was run: as §2
SNB-19 = assay: Cytotoxicity against human SNB19 cells assessed as cell growth at 10 uM after 48 hrs by SRB assay relative to untreated control; details: SNB-19, 48 h, read-out: Activity; how it was run: as §2
SN12C = assay: Cytotoxicity against human SN12C cells assessed as cell growth at 10 uM after 48 hrs by SRB assay relative to untreated control; details: read-out: Activity; how it was run: as §2
786-0 = assay: Cytotoxicity against human […] cells assessed as cell growth at 10 uM after 48 hrs by SRB assay relative to untreated control; details: 786-0, 48 h, read-out: Activity; how it was run: as §3
OVCAR-3 = assay: Cytotoxicity against human OVCAR3 cells assessed as cell growth at 10 uM after 48 hrs by SRB assay relative to untreated control; details: OVCAR-3, 48 h, read-out: Activity; how it was run: as §1
MDA-MB-468 = assay: Cytotoxicity against human MDA-MB-468 cells assessed as cell growth at 10 uM after 48 hrs by SRB assay relative to untreated control; details: MDA-MB-468, 48 h, read-out: Activity; how it was run: as §1
COLO 205 = assay: Cytotoxicity against human COLO205 cells assessed as cell growth at 10 uM after 48 hrs by SRB assay relative to untreated control; details: COLO 205, 48 h, read-out: Activity; how it was run: as §3
[2] = Cytotoxicity against human UACC257 cells assessed as cell growth at 10 uM after 48 hrs by SRB assay relative to untreated control; details: UACC-257, 48 h, read-out: Activity; how it was run: as §2

SMILES | growth at 10 µM (SK-MEL-2) [%] | growth at 10 µM (TK-10) [%] | growth at 10 µM (DU-145) [%] | growth at 10 µM (KM12) [%] | growth at 10 µM (NCI-H460) [%] | growth at 10 µM (M14) [%] | growth at 10 µM (SR) [%] | growth at 10 µM (HCC 2998) [%] | growth at 10 µM (ACHN) [%] | growth at 10 µM (T47D) [%] | growth at 10 µM (MCF7) [%] | growth at 10 µM (MOLT-4) [%] | growth at 10 µM (HCT-116) [%] | growth at 10 µM (SF-268) [%] | growth at 10 µM (A549) [%] | growth at 10 µM (SK-MEL-28) [%] | growth at 10 µM (A498) [%] | growth at 10 µM (HCT-15) [%] | growth at 10 µM [1] [%] | growth at 10 µM (SNB-19) [%] | also measured
O=C1Nc2nc3ccccn3c2C(=O)[C@H](Cc2ccccc2)N1 | 113 | 99.8 | 104 | 100 | 103 | 93 | 107 | 97.5 | 97 | 103 | 95.7 | 110 | 92.3 | 101 | 98.6 | 114 | 94 | 94.6 | 90.2 | 103 | growth at 10 µM (K562): 106%; growth at 10 µM (HL-60(TB)): 116%; growth at 10 µM (SN12C): 105%; growth at 10 µM (786-0): 99.2%; growth at 10 µM (OVCAR-3): 101%; growth at 10 µM (MDA-MB-468): 98.4%; growth at 10 µM (COLO 205): 126%; growth at 10 µM [2]: 89.8%
Cc1ccc(C2=Nc3nc4ccccn4c3C(=O)[C@H](Cc3ccccc3)N2)cc1 | 105 | 135 | 117 | 92.9 | 103 | 97.7 | 89.7 | 106 | 92.1 | 96.5 | 76.2 | 92.8 | 94.3 | 97.4 | 94.9 | 109 | 101 | 78 | 77 | 96.4 | growth at 10 µM (K562): 87.9%; growth at 10 µM (HL-60(TB)): 116%; growth at 10 µM (SN12C): 104%; growth at 10 µM (786-0): 106%; growth at 10 µM (OVCAR-3): 99.3%; growth at 10 µM (MDA-MB-468): 84.5%; growth at 10 µM (COLO 205): 113%; growth at 10 µM [2]: 91.1%
O=C1c2c(nc3ccccn23)NC(=O)N2CCC[C@@H]12 | 107 | 99.6 | 100 | 105 | 105 | 94.8 | 126 | 105 | 101 | 92.8 | 99.9 | 120 | 89 | 100 | 98 | 106 | 88.5 | 99.9 | 95.1 | 104 | growth at 10 µM (SN12C): 106%; growth at 10 µM (786-0): 98.6%; growth at 10 µM (OVCAR-3): 108%; growth at 10 µM (MDA-MB-468): 93.5%; growth at 10 µM (COLO 205): 123%; growth at 10 µM [2]: 91%
O=C1c2c(nc3ccccn23)N=C(c2ccccc2)N2CCC[C@@H]12 | 114 | 124 | 97 | 101 | 103 | 96.5 | 118 | 94.7 | 97.9 | 93.6 | 93 | 111 | 97.8 | 97.8 | 96.3 | 108 | 89.3 | 93.8 | 88.7 | 103 | growth at 10 µM (K562): 124%; growth at 10 µM (HL-60(TB)): 129%; growth at 10 µM (SN12C): 99.6%; growth at 10 µM (786-0): 97.9%; growth at 10 µM (OVCAR-3): 105%; growth at 10 µM (MDA-MB-468): 101%; growth at 10 µM (COLO 205): 99.3%; growth at 10 µM [2]: 94.5%
COc1ccc(C2=Nc3nc4ccccn4c3C(=O)[C@H](Cc3ccccc3)N2)cc1 | 106 | 133 | 111 | 99.9 | 104 | 98.3 | 105 | 96.4 | 101 | 98.8 | 90.1 | 113 | 88 | 105 | 109 | 98.1 | 112 | 101 | 83.5 | 103 | growth at 10 µM (K562): 86%; growth at 10 µM (SN12C): 113%; growth at 10 µM (786-0): 101%; growth at 10 µM (OVCAR-3): 110%; growth at 10 µM (MDA-MB-468): 98.5%; growth at 10 µM (COLO 205): 127%; growth at 10 µM [2]: 92.3%
Cc1ccc(C2=Nc3nc4ccccn4c3C(=O)[C@@H]3CCCN23)cc1 | 105 | 110 | 97.4 | 98.6 | 102 | 94.8 | 88.5 | 99.4 | 93.9 | 89.8 | 89 | 92.4 | 94 | 88 | 92.7 | 108 | 68.5 | 95.3 | 80.3 | 92.2 | growth at 10 µM (K562): 104%; growth at 10 µM (HL-60(TB)): 125%; growth at 10 µM (SN12C): 101%; growth at 10 µM (786-0): 98.1%; growth at 10 µM (OVCAR-3): 96.7%; growth at 10 µM (MDA-MB-468): 94.8%; growth at 10 µM (COLO 205): 94.4%; growth at 10 µM [2]: 98.8%
Cc1ccccc1C1=Nc2nc3ccccn3c2C(=O)[C@H](Cc2ccccc2)N1 | 115 | 138 | 113 | 108 | 103 | 102 | 122 | 99.9 | 94.5 | 104 | 84.9 | 111 | 86.9 | 104 | 91.7 | 113 | 98.2 | 100 | 80.6 | 109 | growth at 10 µM (K562): 113%; growth at 10 µM (HL-60(TB)): 125%; growth at 10 µM (SN12C): 107%; growth at 10 µM (786-0): 101%; growth at 10 µM (OVCAR-3): 108%; growth at 10 µM (MDA-MB-468): 104%; growth at 10 µM (COLO 205): 107%; growth at 10 µM [2]: 87.3%
